Assay results as given in PubChem BioAssay AID1136 (Sanford-Burnham Center for Chemical Genomics, 2008).
Fewer than 10 of roughly 200,000 compounds were called active.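 The calls were made as follows: active = activation factor at least 2 at 20 µM; inactive = the rest.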 The list is a sample of the results.

target: Alkaline phosphatase, tissue-nonspecific isozyme (Homo sapiens) (UniProt P05186); experiment: activation of human TNAP, high DEA acceptor – biochemical, luminescence, uHTS, primary screen (AID 1136); details: purified TNAP, CDP-star luminescence, 1 M DEA, 30 min; at 20 µM; hits give high values; 0 = EDTA background, 1 = DMSO-only activity
Sequence (P05186 whole entry, looked up): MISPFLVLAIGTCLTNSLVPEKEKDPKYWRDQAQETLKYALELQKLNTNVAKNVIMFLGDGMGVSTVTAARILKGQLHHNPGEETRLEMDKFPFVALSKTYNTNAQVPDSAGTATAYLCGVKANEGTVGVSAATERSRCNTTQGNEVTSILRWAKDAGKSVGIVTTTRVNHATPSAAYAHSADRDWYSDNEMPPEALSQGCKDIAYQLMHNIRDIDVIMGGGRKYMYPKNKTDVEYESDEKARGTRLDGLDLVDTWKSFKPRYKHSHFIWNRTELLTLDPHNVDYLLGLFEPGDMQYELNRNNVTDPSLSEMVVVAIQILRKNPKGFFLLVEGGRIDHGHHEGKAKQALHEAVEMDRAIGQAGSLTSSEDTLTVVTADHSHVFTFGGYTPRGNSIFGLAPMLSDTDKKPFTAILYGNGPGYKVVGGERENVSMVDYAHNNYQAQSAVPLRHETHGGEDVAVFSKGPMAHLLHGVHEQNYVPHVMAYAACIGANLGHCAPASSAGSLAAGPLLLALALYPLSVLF
How it was run: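 Assay system: human TNAP; Input: enzyme diluted 1/800 final; Reagent: CDP-star luminogenic substrate at 100 µM final; Timing: 30 min, room temperature; Signal: luminescence; Evaluation: TNAP activation factor scaled between EDTA and DMSO control wells.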

Activation factor, inactive:
Cc1ccccc1-c1n[nH]c(=S)n1/N=C/c1ccc(-c2ccccc2Br)o1 0.9, O=C(CN1C2=NCCN2c2ccccc21)c1cccs1 1.1, CC(=O)Nc1ccc(/C=N/NC(=O)c2cccs2)cc1 1, CCCCN(CC)C(=S)Nc1ccc2nc3n(c(=O)c2c1)CCCCC3 1, COc1ccc(C(=O)Nc2ccc(NC(=O)C(C)C)nc2)cc1 1.1, N#Cc1cnn2cc(CCN3CCOCC3)c(-c3ccc(F)cc3)nc12 1, CCN(CCO)C(=S)Nc1cc(C(=O)OC)ccc1C(=O)OC 1, C=CS(=O)c1sc(Cl)c(N2CCOCC2)c1[N+](=O)[O-] (stereo unspecified) 1, CCNc1nc(-c2cc3ccccc3o2)cs1 1.1, CN(C)/C=C(/C(=O)c1ccccc1)S(=O)(=O)c1ccc(Cl)cc1 1, COc1ccc(Sc2nc(-c3ccccc3)ncc2OC)cc1 1, Cc1nnsc1C(=O)N/N=C/c1cccc(C(F)(F)F)c1 1, CC(Sc1nncn1C)C(=O)Nc1cc(C(F)(F)F)ccc1N1CCOCC1 (stereo unspecified) 1, Cc1ccccc1CC1(CO)CCCN(Cc2ccc3c(c2)OCCO3)C1 (stereo unspecified) 1.1, C/C(=N/OC(=O)c1cccc(C(F)(F)F)c1)c1cnccn1 1, N#CCOc1ccc(C2=NO[C@@H]3[C@@H]4C[C@@H]([C@H]5C(=O)N(c6ccc7c(c6)OCO7)C(=O)[C@@H]45)[C@H]23)cc1 1, CCN(CC)c1ccc2c(Nc3ccccc3)c(C=O)c(=O)oc2c1 1, Cc1cc(/C=C2/NC(=O)NC2=O)c(C)n1-c1cccnc1 1.1, O=C(C1=C[C@H](c2coc3ccccc3c2=O)C[C@H](OCc2ccc(CO)cc2)O1)N1CCN(Cc2ccccc2)CC1 1, O=C(COC(=O)CCCSc1nc2ccccc2[nH]1)Nc1ccc(Oc2ccccc2)cc1 1.1, CC(NC(=O)c1cccc2ccccc12)c1ccc2c(c1)CCCC2 (stereo unspecified) 1, Clc1cccc(CN2COc3c(cc(Cl)c4cccnc34)C2)c1 1.1, Cc1ccc(NS(=O)(=O)c2ccc(C)c(NC(=O)COc3ccc4ccccc4c3)c2)c(C)c1 1, CN(C)c1ccc(/C=N\S(=O)(=O)c2ccccc2)cc1 1, O=S(=O)(/N=C(/Nc1ccccc1)c1ccccc1)c1cccs1 1, O=C(NCc1nnc(SCC(=O)N2CCCc3ccccc32)o1)c1ccccc1F 1, Cc1ccc(S(=O)(=O)NC(=O)COc2ccccc2C)cc1 1, O=C(/C=C/c1c(F)cccc1Cl)Nc1nn[nH]n1 1, CCN(CC)CCCNC(=O)c1ccc2c(=O)n(Cc3ccc4c(c3)OCO4)c(=S)[nH]c2c1 1, COc1ccccc1NC(=O)C1=C(C)Nc2nc3ccccc3n2C1c1cccs1 (stereo unspecified) 1, CC1=CC2=NC(=O)CC(C)(C(=O)N(CC(=O)NC(C)(C)C)Cc3ccccc3)N2C=C1 (stereo unspecified) 1.1, CCC(C)NC(=O)Cn1nc(C(F)(F)F)c2c1CCC2 (stereo unspecified) 1.1, Clc1ccc(-n2nnnc2-c2cnc(-c3ccccn3)nc2-c2cccs2)cc1 1, O=C(O)c1ccc2c3c(cccc13)C(=O)N(OS(=O)(=O)c1ccccc1)C2=O 1, COc1ccc(/C=N/NC(=O)c2ccncc2)cc1CN1CCCc2ccccc21 1, Cn1ncc(N2CCN(S(=O)(=O)c3ccc(Br)cc3)CC2)c(Cl)c1=O 1.1, O=C(CCNC(=O)c1ccc([N+](=O)[O-])cc1)Nc1ccccc1N1CCOCC1 1, Cc1cccc(C)c1NC(=O)Nc1ccccc1-n1ccnc1 1.1, CCOc1c2ccc(C(=O)NC3CCCc4ccccc43)cc2nn1CC (stereo unspecified) 1, Cc1ccc(S(=O)(=O)NNC(=O)Nc2cccc3ccccc23)cc1 1, O=C(CNC(c1ccccc1)c1ccccc1)Nc1ccc(F)cc1 1, CC(=O)c1cccc(NC(=O)[C@@H](NC(N)=O)C(C)C)c1 1, CCOC(=O)c1sc(/N=C/C2=C(O)CC(C)(C)CC2=O)c(C(=O)OCC)c1C 1, COc1ccc(C)cc1NC(=O)NCc1ccccn1 1, COc1cc(OC)nc(S(C)(=O)=O)n1 1, CCCNS(=O)(=O)c1ccc(CCC(=O)N2CCCC2)cc1 1.1, CCC1S/C(=N/N=C/c2ccco2)NC1=O (stereo unspecified) 1, O=[N+]([O-])c1cc(S(=O)(=O)CCCN2CCOCC2)ccc1F 1, CCCc1nc2c([nH]1)C(c1cccnc1)C(C#N)=C(N)O2 (stereo unspecified) 1, COc1cc([N+](=O)[O-])ccc1NC(=O)CN1CCCC1 1, COc1ccc(OC)c(C2C3=C(N=c4s/c(=C\c5cccc(O)c5)c(=O)n42)c2ccccc2CC3)c1 (stereo unspecified) 0.9, O=S(=O)(Nc1ncccn1)c1ccc(NS(=O)(=O)c2cccc(Cl)c2Cl)cc1 1, Cc1ccc(S(=O)(=O)N2CCN(C(=O)c3cccs3)CC2)cc1 1, Cc1cc(C)c(S(=O)(=O)N2CCOCC2)cc1C 1, O=C(NCc1cccnc1)c1cccc(-c2cc3ccccc3oc2=O)c1 1.1, C=CCN(C(=O)c1cc(C)cc(C)c1)C1(C(=O)Nc2ccccc2)CCN(C(C)C)CC1 1, COc1cccc(CC2(CO)CCN(Cc3cnc(-c4cccc(C)c4)nc3)CC2)c1 1.1, CC1(c2cccc([N+](=O)[O-])c2)CC(C)(C)N(C(=O)c2ccccc2)c2ccccc21 (stereo unspecified) 1, COC(=O)c1cc(NC(=O)Cc2ccccc2[N+](=O)[O-])ccc1Cl 1, Cc1ccc(CNC(=O)c2ccccc2CCc2ccccc2)cc1 1.1, C=CCOC(=O)C1=C[C@@H](c2ccccc2)C[C@@H](OCc2ccc(CO)cc2)O1 1.1, COc1ccc(CNc2c(CO)cnc3c2cnn3C)cc1 1, COc1ccc(N2C(=O)CC(Nc3ccc(F)cc3)C2=O)c([N+](=O)[O-])c1 (stereo unspecified) 1, CCOc1ccc(C(=O)NCCCN2CCCC2=O)cc1 1, Cc1ccc(C)c2[nH]c(=O)c(CCNC(=O)c3cccs3)cc12 1, CCN(CC)C(=O)Oc1ccc(OC(=O)N(CC)CC)cc1 1.1, COCC(C)NC(=O)COc1nncc2ccccc12 (stereo unspecified) 1.1, C=C(C)C1CC=C(C)/C(=N/NC(=O)CCCNc2cccc(C)c2)C1 (stereo unspecified) 1, CCCCN1C(=O)c2ccc(C(=O)Nc3ccc(S(=O)(=O)N(C)C)cc3)cc2C1=O 1, CN1CCN(c2ccc(NC(=O)c3ccc4c(c3)OCCO4)cc2Cl)CC1 1.1, CCn1c(COc2ccccc2)nnc1SCC(=O)NCc1ccco1 1, CCCCC(=O)NCc1ccc(F)cc1 1.1, Cc1ccc(S(=O)(=O)CCC(=O)OCc2ccccc2)cc1 1, COc1ccc(C(=O)Nc2c(Cl)cc(Cl)cc2C(=O)N2CCC(C)CC2)cc1 1, Cn1c2c(c(=O)n(C)c1=O)C(c1cccc([N+](=O)[O-])c1)Nc1ccccc1O2 (stereo unspecified) 1, Cc1ccc(CN(Cc2cccnc2)C(=S)Nc2cc(Cl)ccc2C)cc1 1.1, CCNC(=O)CC1C(=O)N(c2ccc(OC)cc2)C(=S)N1CCc1ccncc1 (stereo unspecified) 1, Cc1ccc(C2(C(F)(F)F)N=C3Sc4cc(C)cc(C)c4N3C(=O)N2)cc1 (stereo unspecified) 1, Cc1ccc(O)c(-c2cc(C(=O)Nc3c(C)n(C)n(-c4ccccc4)c3=O)[nH]n2)c1 1, CCN(C(=O)c1ccc(Br)cc1)c1ccccc1 1, CC(=O)N1CCc2cc(Br)cc(S(=O)(=O)CCC(=O)Nc3c(C)n(C)n(-c4ccccc4)c3=O)c21 1, O=C(CC(=O)N/N=C\c1cccc(Cl)c1Cl)NCc1ccccc1 1, CC(C)(C)NCc1cc(Br)ccc1OC1CCCC1 1, COC(=O)CC1=NN(c2ccccc2)C(=O)C1 1, Cc1cccc(NC(=O)CN2C(=O)c3ccccc3C2=O)c1C 1, O=C(Oc1cccc(O)c1)C1CCCCC1 1, CC1CCC(C(C)C)C(=O)/C1=C\c1ccc(NC(=O)CCC(=O)O)cc1 (stereo unspecified) 1.1, COc1ccc(-c2[nH]ncc2CN(C)Cc2cccnc2)c(F)c1 1, CCC(C)(C)C1CCC(=NNC(=O)c2ccc(Br)o2)CC1 (stereo unspecified) 1.1, O=C(N/N=C/c1ccc(OCC2COCCO2)cc1)c1ccc(Br)cc1 (stereo unspecified) 1, COC(=O)COc1cccc2c(=O)n(CC(=O)NCCc3ccc(OC)c(OC)c3)ccc12 1, O=C(NCCc1ccccc1)C1CCC(Cn2c(=O)c3ccccc3n(Cc3cccnc3)c2=O)CC1 (stereo unspecified) 0.9, CCn1c2ccccc2c2cc(NC(=O)COC(=O)c3cc(S(=O)(=O)N4CCCCC4)ccc3Cl)ccc21 1, Cc1nc2sc3c(c2c(=O)n1NC(=O)CCl)CCCC3 1, O=C(c1ccc(Cl)c([N+](=O)[O-])c1)N1CCN(c2ccccc2)CC1 1, Cc1cc(C)n(-c2ccc(C(=O)O)cc2[N+](=O)[O-])n1 1
